# Compound activity (PubChem BioAssay)
# TRPC6 inhibitor: mouse TRPC6 channel inhibitors, primary screen, cell-based, HEK293, membrane potential dye; ACh-evoked depolarization; stronger effect = lower value; B-score at 10 µM; hit rate 1.1% among 310,000; AID 2553, 2010;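 active = B-score under library mean minus 3 SD, initial fluorescence not abnormally high, positive integrated signal ratio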;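 note: B-score derived from integrated fluorescence ratio over the kinetic read; more negative B-score means stronger inhibition of depolarization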
# Target sequence (Q61143 whole entry, looked up): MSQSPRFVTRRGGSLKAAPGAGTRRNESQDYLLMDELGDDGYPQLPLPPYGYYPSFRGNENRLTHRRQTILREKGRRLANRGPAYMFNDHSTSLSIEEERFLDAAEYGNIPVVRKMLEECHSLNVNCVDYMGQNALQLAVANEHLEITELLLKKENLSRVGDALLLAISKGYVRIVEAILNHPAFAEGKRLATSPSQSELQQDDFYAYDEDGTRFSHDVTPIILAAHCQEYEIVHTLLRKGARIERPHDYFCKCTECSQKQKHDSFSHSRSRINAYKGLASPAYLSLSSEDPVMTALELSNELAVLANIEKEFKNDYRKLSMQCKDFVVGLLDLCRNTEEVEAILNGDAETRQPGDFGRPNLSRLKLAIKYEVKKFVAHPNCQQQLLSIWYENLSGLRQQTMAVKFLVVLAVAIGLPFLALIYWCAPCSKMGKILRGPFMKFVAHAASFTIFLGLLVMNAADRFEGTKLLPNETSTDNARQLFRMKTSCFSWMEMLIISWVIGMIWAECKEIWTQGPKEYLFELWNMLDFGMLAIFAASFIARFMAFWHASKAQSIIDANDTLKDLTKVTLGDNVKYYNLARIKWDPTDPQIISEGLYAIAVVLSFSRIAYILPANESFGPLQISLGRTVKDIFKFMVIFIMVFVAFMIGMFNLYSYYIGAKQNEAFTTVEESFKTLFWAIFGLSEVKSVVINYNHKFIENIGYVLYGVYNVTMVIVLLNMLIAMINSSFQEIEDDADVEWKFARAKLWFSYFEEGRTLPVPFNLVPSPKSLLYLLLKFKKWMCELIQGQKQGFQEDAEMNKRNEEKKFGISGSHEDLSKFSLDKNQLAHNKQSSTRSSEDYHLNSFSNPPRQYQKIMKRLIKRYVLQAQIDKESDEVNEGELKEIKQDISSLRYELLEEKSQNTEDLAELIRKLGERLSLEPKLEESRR
# TRPC4 potent: positive allosteric modulators of TRPC4, primary screen, cell-based, mouse TRPC4beta, HEK293 mu-opioid, Fluo-4 calcium; Short transient receptor potential channel 4 (Mus musculus), Q9QUQ5; hit rate 0.42% among 310,000; AID 2227, 2009; DAMGO EC20, Fluo-4 Ca2+ flux; stronger effect = higher value; B-score at 10 µM;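 active = B-score of calcium response area above 5 SD of library B-scores, with initial fluorescence ratio within 5 SD of library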;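 note: B-score of integrated fluorescence ratio over time as area under calcium response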
# TRPC4 inh: inhibitors of mouse TRPC4 channel, primary screen, Fluo4 calcium, HEK293 TRPC4beta/mu-opioid cells. hit rate 0.39% among 300,000. DAMGO-evoked Fluo4 calcium flux; stronger effect = lower value. B-score at 10 µM. Short transient receptor potential channel 4 (Mus musculus), Q9QUQ5;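 active = B-score over 3 SD under the library average, no early fluorescence shift, positive overall ratio signal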
#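 Signal: kinetic Fluo4 fluorescence imaging of calcium influx. Material: stable TRPC4beta/mu-opioid receptor HEK293 cells. Probe or stimulus: DAMGO in two steps, submaximal then maximal.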
# TRPC6 act: mouse TRPC6 channel activators, primary screen, cell-based, HEK293, membrane potential dye; HEK293-TRPC6 membrane potential dye fluorescence; stronger effect = higher value; B-score at 10 µM; AID 2550, 2010; hit rate 0.13% among 310,000;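 active = B-score of the integrated fluorescence ratio above library mean plus 3 SD, and starting fluorescence ratio within library mean plus 5 SD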;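 note: higher score means more depolarization so channel activation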
# TRPC4 agonist: activators of mouse TRPC4 channel, primary screen, Fluo4 calcium, HEK293 TRPC4beta/mu-opioid cells | Short transient receptor potential channel 4 (Mus musculus), Q9QUQ5 | hit rate 0.49% among 310,000 | Fluo4 calcium fluorescence; stronger effect = higher value | B-score at 10 µM | AID 2237, 2010;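 active = B-score above 5 SD of library B-scores, and initial fluorescence ratio not above library mean plus 5 SD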;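 note: positive B-score marks a calcium rise read as TRPC4 activation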
#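 Assay system: HEK293 stable line with TRPC4beta plus mu-opioid receptor; schedule: 45 min room-temperature Fluo4 loading, 110 s read; technique: kinetic Fluo4 calcium fluorescence; evaluation: integrated baseline-normalised fluorescence ratio, converted to per-well B score; controls: buffer (low) and maximal DAMGO (high)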
# TRPC4 sel inh 2: second selectivity test of TRPC6 inhibitors: effect on mouse TRPC4 | shares compounds with TRPC6 inhibitor | HEK293 TRPC4/MOR, membrane potential dye fluorescence; channel activated by saturating DAMGO dose | inhibition, % at 10 µM | hit rate 42% among 920;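 active = compounds whose fluorescence signal differed from control wells by over 3 SD, either direction, in both duplicate plates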
# TRPC4 spec: mouse TRPC4 modulation by TRPC6 hits, confirmation, selectivity assay for TRPC6 inhibitor project, cell-based, HEK293 TRPC4/mu-opioid, membrane potential dye. shares compounds with TRPC6 inhibitor. membrane potential fluorescence. activity change, negative = inhibition, % at 10 µM. hit rate 61% among 920;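 active = rise or fall in signal beyond 3 SD of buffer-only wells in both replicate plates, either sign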;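 note: integrated kinetic ratio of fluorescence range over baseline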
# HEK293 MPD ctr 2-1: nonspecific membrane potential effects, parental HEK293, confirmation, counter-screen for TRPC6 inhibitor project, cell-based, second counter screen; signal change vs control, % at 10 µM; parental HEK293 membrane potential dye fluorescence; maximal acetylcholine challenge after compound addition; shares compounds with TRPC6 inhibitor; hit rate 31% among 920;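 active = membrane potential signal moving either way by over 3 SD of the maximum-effect control, in both duplicate plates, meaning non-specific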
# HEK293 MPD ctr-1: membrane potential modulation in parental HEK293, confirmation, counter-screen for TRPC6 inhibitor project, cell-based | shares compounds with TRPC6 inhibitor | hit rate 60% among 920 | membrane potential signal change, % at 10 µM | parental HEK293 membrane potential dye fluorescence;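 active = membrane potential signal shifting up or down by more than 3 SD of buffer-only wells, on both duplicate plates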
# HEK293 MPD ctr-2: parental HEK293 membrane potential modulation, confirmation, counter-screen for TRPC6 modulator project, cell-based. membrane potential dye fluorescence. shares compounds with TRPC6 inhibitor. membrane potential signal change, % at 10 µM. AID 488924, 2010. hit rate 51% among 2,400;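 active = membrane potential signal moves up or down beyond 5 SD from buffer-only wells, on both duplicate plates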
# HEK293 MPD ctr 2-2: second check of TRPC6 modulator effects in parental HEK293 cells; hit rate 14% among 2,400; membrane potential dye fluorescence; after compound, maximal acetylcholine stimulation; inhibition, % at 10 µM; AID 488926; shares compounds with TRPC6 inhibitor;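 active = membrane potential signal drops by more than 5 SD from the mean control signal, in both duplicate plates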;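 note: plate controls were acetylcholine ECmax control wells for no effect and buffer only wells for full effect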
# TRPC4/MOR mod: TRPC4 modulation by TRPC6 hit compounds, confirmation, selectivity assay for TRPC6 modulator project, cell-based, HEK293 TRPC4/mu-opioid, membrane potential dye, mouse; AID 488927, 2010; membrane potential fluorescence; percent change from control (negative = decrease, positive = increase), % at 10 µM; hit rate 69% among 2,400; shares compounds with TRPC6 inhibitor;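 active = membrane potential signal moved up or down beyond 5 SD of buffer control wells, in both duplicate plates, actives on both sides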;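 note: plate controls were assay buffer wells for no effect and DAMGO maximal-effect wells for full effect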
# TRPC4 ctr inh 2: second check of whether TRPC6 modulators also affect mouse TRPC4 | shares compounds with TRPC6 inhibitor | HEK293 TRPC4/mu-opioid, membrane potential dye fluorescence; stimulated with maximal-effect DAMGO | inhibition, % at 10 µM | hit rate 55% among 2,400;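 active = drop in membrane potential signal beyond 5 SD of the control wells in both duplicate plates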;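 note: TRPC4 counter screen for TRPC6 hits run under conditions tuned for TRPC6 not TRPC4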
# TRPC6 inh conf: mouse TRPC6 channel inhibitors, confirmation, HEK293 cells, membrane potential dye, duplicate | shares compounds with TRPC6 inhibitor | ACh-evoked depolarization | inhibition, % at 10 µM | hit rate 43% among 3,300;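 active = fluorescence ratio falls more than 5 SD below the full-stimulation control mean, in both duplicate runs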;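 note: integrated fluorescence ratio of peak minus minimum over baseline after agonist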
# TRPC6 act conf: mouse TRPC6 channel activators, confirmation, HEK293 cells, membrane potential dye, duplicate; HEK293-TRPC6 membrane potential dye fluorescence, FDSS; activation, % at 10 µM; hit rate 11% among 2,800; shares compounds with TRPC6 inhibitor; AID 488961, 2010;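 active = ratio signal rise beyond 5 SD above unstimulated control wells' mean, seen in both duplicate runs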;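 note: plate controls were buffer EC0 wells for no effect and acetylcholine ECmax response for full effect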
# Starred values were filed as active, the others as inactive; i = inactive; . = not tested or not shown. An excerpt weighted towards active compounds, which were near 2.3% of everything screened.
SMILES,TRPC6 inhibitor,TRPC4 potent,TRPC4 inh,TRPC6 act,TRPC4 agonist,HEK293 MPD ctr-2,HEK293 MPD ctr 2-2,TRPC4/MOR mod,TRPC4 ctr inh 2,TRPC6 inh conf,TRPC6 act conf,others
Cc1ccc(-c2nc(C)sc2CC(=O)OCC(=O)Nc2cccc([N+](=O)[O-])c2)cc1,i,i,i,i,i,.,.,.,.,.,.,
c1cc2c(cc1C1CCCCC1)c1c3n2CCN=C3CCC1,i,i,i,i,i,.,.,.,.,.,.,
COc1cc(C(c2nnnn2C2CCCC2)N2CCN(C(=O)c3ccco3)CC2)cc(OC)c1OC (stereo unspecified),i,i,i,i,i,.,.,.,.,.,.,
COc1ccc(C(=O)C2CCCN(Cc3cccn3-c3nccs3)C2)cc1OC (stereo unspecified),-5.25*,i,i,i,i,i,i,i,68.5%*,i,i,
COc1ccc(S(=O)(=O)CCC(=O)NC2CCCCC2)cc1,-8.13*,i,i,i,i,.,.,.,.,i,i,TRPC4 sel inh 2=i;TRPC4 spec=i;HEK293 MPD ctr 2-1=i;HEK293 MPD ctr-1=i
CCOC(=O)c1sc(NC(=O)C2CC(=O)N(c3ccc(OCC)cc3)C2)nc1C (stereo unspecified),i,i,i,i,i,.,.,.,.,.,.,
COc1ccc(C(CCNCc2ccc(OC(C)C)cc2)C(C)C)cc1 (stereo unspecified),i,i,i,i,i,.,.,.,.,.,.,
OC(CNCC1CCCO1)Cn1c2ccccc2c2ccccc21 (stereo unspecified),-6.48*,i,i,i,i,312.0%*,73.0%*,36.5%*,65.0%*,83.5%*,.,
Cc1cc(Cl)ccc1C(=O)C1CCCN(C(=O)c2cnsn2)C1 (stereo unspecified),-6.74*,i,i,i,i,.,.,.,.,i,.,TRPC4 sel inh 2=i;TRPC4 spec=26.3%*;HEK293 MPD ctr 2-1=i;HEK293 MPD ctr-1=17.9%*
CN(C)S(=O)(=O)c1cccc(C(=O)NCC(=O)NC2CCN(Cc3ccccc3)CC2)c1,i,i,i,i,i,.,.,.,.,.,.,
COc1cc2c(cc1NC(=O)Nc1ccc(F)cc1)oc1ccccc12,i,i,i,i,i,.,.,.,.,.,.,
C/C(=N\Nc1ncnc2sc(C)c(C)c12)c1ccccn1,i,15*,i,17.3*,i,315.5%*,i,49.5%*,i,i,75.0%*,
O=C(Nc1ccc(F)cc1F)c1cc(-c2ccc3c(c2)OCO3)on1,i,i,i,i,i,.,.,.,.,.,.,
C=CCn1c(=O)c(CCC(=O)Nc2ccc(N3CCOCC3)cc2)nc2cc(C(F)(F)F)ccc21,i,i,i,i,i,.,.,.,.,.,.,
COc1ccccc1C(=O)NCC1CCN(c2ccc(S(=O)(=O)N3CCOCC3)cc2)CC1,-6.87*,i,i,i,i,.,.,.,.,55.4%*,i,TRPC4 sel inh 2=i;TRPC4 spec=8.9%*;HEK293 MPD ctr 2-1=10.0%*;HEK293 MPD ctr-1=5.1%*
Cc1ccc(-n2ncc(C(=O)Nc3cc(Cl)ccc3Cl)c2C2CCNCC2)cc1,i,i,i,i,i,.,.,.,.,.,.,
CC(=O)Nc1ccc2nc(NS(=O)(=O)c3ccc(C)cc3)sc2c1,i,i,i,i,i,.,.,.,.,.,.,
N=c1n(CC(=O)c2cccs2)c2ccccc2n1Cc1ccccc1,-9.73*,i,i,i,i,.,.,.,.,64.7%*,i,TRPC4 sel inh 2=33.0%*;TRPC4 spec=i;HEK293 MPD ctr 2-1=i;HEK293 MPD ctr-1=2.0%*
Cc1cc(C)n(C(=O)/C(C#N)=N\Nc2ccccc2[N+](=O)[O-])n1,i,i,i,i,i,.,.,.,.,.,.,
Cc1sc(NC(=O)c2ccccc2)c(C(=O)NCCN(C)C)c1C,-11.4*,i,i,i,148*,-161.0%*,i,-31.0%*,74.0%*,62.0%*,i,
COc1ccc(CCNC(=O)Cn2nnc(-c3cccs3)n2)cc1OC,-5.75*,i,i,i,i,i,i,i,i,i,i,
N#C/C(C(N)=O)=c1/ccc2c(c1)N1C3=C(CCCC3)CC3CCCCC31N=2 (stereo unspecified),-12.4*,i,i,i,i,-262.5%*,82.0%*,-52.5%*,94.0%*,80.0%*,i,
COC(=O)c1ccc(NC(=S)NC2CC3CCC2C3)cc1 (stereo unspecified),i,i,i,i,i,.,.,.,.,.,.,
Cc1nc2c(C)cccc2c2c1CCN2c1ccccc1F,-5.82*,i,i,i,i,-143.0%*,i,-20.0%*,58.0%*,49.5%*,i,
